A selection: hits, their analogues and other compounds. The true share with any hit is near 3.1%.
PP1 inh – blocks human PP1-alpha phosphatase, a PP5 counter-screen; P62136; purified PP1alpha, OMFP fluorescence; inhibition, % at 6.7 µM; 320,000 compounds, 0.9% hits; AID 2235;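 active = inhibition above the mean inhibition of all tested compounds plus 3 SD, computed separately for each screening campaign, cut at about 15% in these data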
Target sequence (P62136 whole entry, looked up): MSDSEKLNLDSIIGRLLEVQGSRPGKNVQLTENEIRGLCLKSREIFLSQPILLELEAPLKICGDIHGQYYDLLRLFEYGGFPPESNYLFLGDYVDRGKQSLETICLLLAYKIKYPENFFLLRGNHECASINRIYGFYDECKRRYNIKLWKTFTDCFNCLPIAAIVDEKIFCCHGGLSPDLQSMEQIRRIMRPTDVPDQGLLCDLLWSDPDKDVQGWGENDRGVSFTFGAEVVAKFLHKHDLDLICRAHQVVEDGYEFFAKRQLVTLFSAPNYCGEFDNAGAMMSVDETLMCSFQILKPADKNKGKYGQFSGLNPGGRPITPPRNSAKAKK
HCV core dimer – blocks dimerization of HCV core protein. TR-FRET GST/Flag-core106 dimerization, 1536-well. inhibition, % at 5 µM. 300,000 compounds, 0.33% hits;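 active = inhibition above the mean of all tested compounds plus 3 SD, set per screening campaign, cut at about 45% in these data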
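Assay system: tagged HCV core106 pair (GST and Flag); medium: KF-containing HEPES buffer, pH 7.45, DTT, CHAPS, BSA; also added: Eu donor and XL665 acceptor anti-tag antibodies; dosing: 5 µM single dose; timing: compound-protein-antibody incubation 4 h at 22.5 °C; signal: TR-FRET 671 and 617 nm emission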
Fh CTSL1 inh – cathepsin L1 inhibition, PFM18AAP counter-screen; AID 1906; inhibition, % at 5.96 µM; recombinant F. hepatica cathepsin L1, Z-Leu-Arg-MCA fluorescence; 300,000 compounds, 0.49% hits;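 active = inhibition above the mean of all tested compounds plus 3 SD, set per screening campaign, cut at about 17% in these data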;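 note: 0% = plate median of test compound wells and 100% = 1 µM Z-Phe-Ala-diazomethylketone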
Myeloid diff 2 – promotes myeloid progenitor differentiation | ER-HoxA9 myeloid progenitors, lysozyme-GFP differentiation, flow cytometry | calls only at 10 µM | 360,000 compounds, 1% hits | AID 624256;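 active = normalized GFP-positive differentiation at or above the plate's own cutoff, the solvent-only control mean plus 3 SD; inconclusive = no clear call, values can overlap the other calls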;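 note: cells exposed to compound for four days before flow analysis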
NadD inh – blocks S. aureus nicotinate mononucleotide adenylyltransferase; inhibition, % at 20 µM; purified NadD enzyme, colorimetric absorbance read-out; 360,000 compounds, 0.78% hits; in the data active = inhibition above about 26%
PP5 inh – PP5 (human) phosphatase inhibition | purified PP5c, OMFP substrate fluorescence | inhibition, % at 6.7 µM | 320,000 compounds, 0.18% hits | AID 1987;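 active = inhibition above the campaign's mean inhibition across all tested compounds plus 3 SD, cut at about 9.5% in these data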;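 note: 0% = DMSO only and 100% = 100 µM cantharidin control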
NadD inh conf – NadD (S. aureus) inhibition, single concentration confirmation; shares compounds with NadD inh; purified S. aureus NadD, colorimetric enzyme assay; inhibition, % at 20 µM; 2,000 compounds, 13% hits; in the data active = inhibition mostly above about 42%, no sharp cut-off; inactive = mostly below about 42%
Active calls of the source: *; i = inactive; ? = inconclusive; . = no result shown; + = active, no number.

SMILES	PP1 inh	HCV core dimer	Fh CTSL1 inh	Myeloid diff 2	NadD inh	PP5 inh	NadD inh conf
Cc1ccccc1[C@H](NC1c2ccccc2C=Cc2ccccc21)P(=O)(c1ccccc1)c1ccccc1	.	.	.	i	31.4*	.	37.8
CN(C)CCN1CC(O)=C(c2nc3ccccc3s2)C1=N	-1.6	-2.3	0.4	i	-9.4	-1.1	.
COCCn1c(=NC(=O)c2sc3ccccc3c2Cl)sc2cc(S(N)(=O)=O)ccc21	0.7	18.9	21.8*	i	29.3*	5.2	17.3
CCOc1ccccc1NC(=O)CSC1=C(C#N)C(c2ccco2)C(C(=O)Nc2nc3ccccc3s2)=C(C)N1 (stereo not drawn)	4.1	17.2	-0.4	i	41.9*	3.7	28.7
Cc1sc(NC(=O)Cc2ccc3c(c2)OCO3)nc1-c1ccc2c(c1)CCN2C(=O)c1cccc(F)c1	9.2	27.7	5.8	i	33.7*	1.2	19.7
O=C(NC1CC1)C1CCN(S(=O)(=O)c2cc([N+](=O)[O-])ccc2Cl)CC1	4.7	.	.	i	52.0*	0.4	29.0
Cc1ccc(Cl)cc1Nc1nc(-c2sc(NC(=O)c3ccco3)nc2C)cs1	-3.2	11.1	0.8	i	36.0*	-1.0	14.9
O=c1cc(CN2CCN(S(=O)(=O)c3cccc(Cl)c3)CC2)c2ccc(O)cc2o1	.	.	.	i	35.0*	.	41.0
CCN1CCc2c(sc(NC(=O)c3ccc(C(=O)c4ccccc4)cc3)c2C(N)=O)C1	3.3	5.0	4.7	i	4.0	4.1	.
COc1ccc2nc(NC(=O)C3CCN(S(=O)(=O)c4cccc5nsnc45)CC3)sc2c1	4.6	2.6	-4.2	?	40.7*	6.6	18.9
COc1cc(NC(=O)CSc2ncnc3sc4c(c23)CCCC4)c(C(=O)O)cc1OC	0.7	10.0	1.2	i	9.0	1.0	.
CC(C)Cn1c(=O)c(C(=O)Nc2ccccc2S(N)(=O)=O)c(O)c2ccccc21	4.2	0.3	-1.9	i	32.8*	-1.2	64.5*
CC(=O)c1ccc(-n2c(SCC(=O)c3c[nH]c4ccccc34)nc3ccccc3c2=O)cc1	3.2	9.8	0.0	i	36.8*	3.6	27.1
COCCn1c(=NC(=O)c2ccc(S(=O)(=O)N3CCOCC3)cc2)sc2cc(S(N)(=O)=O)ccc21	0.7	2.8	1.8	i	4.7	3.6	.
Cc1cccn2c(=O)c3cc(C(N)=S)c(=N)n(CCCN4CCOCC4)c3nc12	3.9	1.8	4.8	i	36.0*	-0.3	-8.2
CCc1cc(C(=O)Nc2nc(-c3ccccn3)cs2)sc1C	16.4*	.	.	i	33.5*	2.8	8.8
O=C(Cn1c(CCCO)nc2ccccc21)Nc1ccccc1-c1ccccc1	3.2	10.0	-1.2	i	-6.2	0.9	.
Cc1cccc(N(CC(=O)NC2CCCC2)C(=O)c2cc3cc4cccc(C)c4nc3s2)c1C	-1.9	-4.8	-1.4	i	39.9*	2.5	10.2
Oc1ccc(C=NNC(=S)Nc2ccccc2)nc1	.	.	.	i	-2.3	.	.
CCCCc1cc(=O)oc2c(CN3CCCC3)c(O)ccc12	6.3	-2.2	8.8	i	2.9	3.2	.
CCc1cc2c(=O)c(-c3cnn(-c4ccccc4)c3)c(C)oc2cc1OCC(=O)Nc1ccc(F)c(F)c1	-2.3	5.5	-1.7	i	32.5*	0.2	6.6
CC1C(=O)CC2C3(C)CCC2(C(C)C(=O)O)C(=O)C13 (stereo not drawn)	.	.	.	i	2.0	.	.
COc1ccc(Cl)cc1NC(=O)C(C)OC(=O)c1ccc(NS(=O)(=O)c2ccc3[nH]c(=O)[nH]c3c2)cc1 (stereo not drawn)	3.6	12.0	4.0	i	36.4*	3.8	31.0
O=C(Nc1cccc([N+](=O)[O-])c1)N1CCCc2ccccc21	.	.	.	i	2.8	.	.
CC1=NN(c2ccc(C)c(C)c2)C(=O)C1C(c1cccc(O)c1)C1C(=O)N(c2ccc(C)c(C)c2)N=C1C (stereo not drawn)	-0.5	14.6	-10.0	i	37.0*	6.5	61.2*
SMILES	PP1 inh	HCV core dimer	Fh CTSL1 inh	Myeloid diff 2	NadD inh	PP5 inh	NadD inh conf
O=[N+]([O-])c1cccc(-c2cc(-c3cc(Br)ccc3O)[nH]n2)c1	12.2	-0.9	0.8	.	37.7*	4.1	4.4
COc1ccc(-c2nnc(NC(=O)c3ccc(S(=O)(=O)N4CCc5ccccc5C4)cc3)o2)cc1	1.4	-3.6	0.0	i	84.4*	1.5	13.8
CCOc1ccc(OCCC(=O)NNC(=O)c2cc(OC)c(OC)c(OC)c2)cc1	-2.9	-1.2	15.2	i	1.8	-0.4	.
Cc1nnc(SCC(=O)N(CC(C)C)c2c(N)n(Cc3ccccc3)c(=O)[nH]c2=O)n1N	4.4	-2.1	-0.2	i	-3.9	1.6	.
N#CC1(NC(=O)COc2ccc(S(=O)(=O)N3CCCC3)cc2[N+](=O)[O-])CCCCC1	-2.1	-4.5	0.1	i	5.5	3.3	.
Cc1cccc2sc(NC(=O)C3CCN(S(=O)(=O)c4cc([N+](=O)[O-])ccc4Cl)CC3)nc12	7.3	48.5*	3.9	i	45.8*	1.1	5.7
Cc1ccccc1CSCC1Nc2ccc(C(=O)NCCc3ccccc3)cc2NC1=O (stereo not drawn)	.	.	.	+	44.7*	.	74.3*
Cc1ccc(-c2cc(C(F)F)n3ncc(C(=O)Nc4c(C)nn(Cc5ccccc5Cl)c4C)c3n2)cc1	-4.1	46.3*	-1.3	i	32.7*	0.5	-2.4
C=CCN(C(=O)c1csnn1)C(C(=O)NC1CCCC1)c1c(F)cccc1Cl (stereo not drawn)	1.3	1.7	-1.7	i	-9.4	-0.5	.
COc1cc2c(cc1NC(=O)C(C)OC(=O)c1ccc(S(=O)(=O)Nc3ccccc3Cl)cc1)oc1ccccc12 (stereo not drawn)	0.3	36.4	-0.1	i	31.9*	0.2	1.9
Cc1c(/C=N\NC(=O)c2cccc(F)c2)cnn1C	1.1	-3.4	1.7	i	1.3	2.5	.
Nc1c(S(=O)(=O)c2ccccc2)c2nc3ccccc3nc2n1/N=C/c1cccc(O)c1	-3.7	29.5	2.0	i	46.9*	3.1	17.5
COC(=O)c1sccc1NC(=O)c1c(Cl)cnn1C	-2.0	7.0	-0.5	i	-13.0	-0.8	.

Screening results from PubChem.
